From publication PMC6997517 (EBioMedicine, 2020)

Experiments:
TLR4 [1] = assay: Cytokine ELISA, LPS-stimulated THP-1-derived macrophages; type: cell-based, human
Outline: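 THP-1 cells grown in RPMI 1640 with 10% FBS and differentiated to macrophages with 80 nM PMA for 24 h. Seeded at 2 × 10^5/well (96-well) or 5 × 10^5/well (24-well) and grown overnight. After 24 h of treatment with test compound and LPS, secreted IL-6 and TNF-α in supernatants were quantified by ELISA.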

CIA mice [2] = assay: Collagen-induced arthritis; type: in vivo, mouse (DBA/1 J)
Outline: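 Male DBA/1J mice (6–7 weeks, 20–23 g) immunised at tail base with 100 μg chicken type II collagen in an equal volume of complete Freund's adjuvant (day 0), boosted day 20. Groups of n = 7. Test compound (2·5 or 10 nmol/g) or methotrexate (2 mg/kg) in saline given i.p. once daily from day 22. Body weight, paw volume and arthritis index tracked. […] (maximum 16), twice weekly.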

TLR4 [3] = assay: Quantitative RT-PCR, LPS-stimulated RAW264.7 cells; type: cell-based, murine; conditions: TIP3 50 μM 1 h before LPS 100 ng/ml, 3 h; normalized to β-actin
Outline: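 Total RNA isolated with TRIzol and reverse-transcribed to cDNA. qPCR run with SYBR Green and gene-specific primers (reference genes β-actin and Gapdh). Relative expression calculated by the ΔΔCt method.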

TLR3 [4] = assay: Cytokine ELISA, poly; type: cell-based, murine; conditions: 24 h
Outline: (§1)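 RAW264.7 cells seeded at 2 × 10^5/well (96-well) or 5 × 10^5/well (24-well), grown overnight, then treated with test compound. Stimulus: poly(I:C), CpG-ODN (15), FSL-1 (16) or R848 (17). Supernatant cytokines read after 24 h by mouse ELISA kits (IFN-β, IL-6, TNF-α). Cells kept at 37 °C, 5% CO2.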

TLR3 [5] = assay: Cytokine ELISA, poly; type: cell-based, human; conditions: hMNCs, poly(I:C)
Outline: (§2)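 Commercial human mononuclear cells kept in RPMI 1640 (2·05 mM L-glutamine, 10% FBS, penicillin/streptomycin). Seeded at 2 × 10^5/well and grown overnight. Stimulated with LPS or poly(I:C) alongside test compound. After 24 h, supernatant IL-6 and TNF-α measured by human sandwich ELISA.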

[6] = test system: mice with IMQ-induced psoriasis-like disease; assay: Imiquimod; type: in vivo, mouse (C57BL/6)
Outline: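 C57BL/6 mice (6–7 weeks, specific-pathogen-free) given 62·5 mg of 5% imiquimod cream topically for 5 consecutive days; controls left untreated. Test compound (10 or 50 nmol/g) or PBS given daily, and methotrexate (10 μg/g) as reference, all starting 1 day before the cream. Mice killed after 5 days. Back-skin severity scored on a PASI-based scale.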

CIA mice [7] = assay: Micro-CT and histology of knee joints, CIA model; type: in vivo, mouse (DBA/1 J)
Outline: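 DBA/1J collagen-induced arthritis mice, dosed i.p. daily from day 22. Knee bone samples fixed in 10% formalin and scanned by in vivo micro-CT. Bone mineral density measured at 1 mm below the top of the tibia within a set region of interest. Joint sections stained with H&E and examined for synovial hyperplasia, pannus, immune-cell infiltration and joint-space narrowing.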

TLR4 [8] = assay: Immunofluorescence confocal microscopy of p-p65, LPS-stimulated RAW264.7 cells; type: cell-based, murine; conditions: TIP3 50 μM, 1 h before LPS 100 ng/ml
Outline: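 RAW264.7 cells seeded on coverslips (2 × 10^5/well) and grown overnight. Stained with anti-p-p65 (1:1000, 2 h), then Alexa Fluor 546 secondary for 1 h. Nuclei stained with 5 µM Hoechst 33258. Fluorescence intensity quantified by confocal microscopy.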

TLR4 [9] = assay: Cytokine ELISA, LPS-stimulated hMNCs; type: cell-based, human
Outline: as §2

TLR4 [10] = assay: Quantitative RT-PCR, LPS-stimulated THP-1 cells; type: cell-based, human; conditions: TIP3 50 μM 1 h, then LPS 4 h; normalized to GAPDH
Outline: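 THP-1 cells pretreated with test compound (50 μM) for 1 h, then LPS (100 ng/ml) added for 4 h. Total RNA extracted with TRIzol and cDNA synthesised. SYBR Green qPCR run with primers for IL-1β, IL-6, IL-8, TNF-α, with β-actin and GAPDH as references. Relative expression calculated by the ΔΔCt method.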

TLR4 [11] = assay: NO secretion assay, LPS-stimulated mBMDMs; type: cell-based, mouse
Outline: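 Bone marrow macrophages from C57BL/6J femurs/tibiae, differentiated with M-CSF (25 ng/ml) for 3–4 days and replated 24 h before use. Seeded at 2 × 10^5/well, grown overnight. Pretreated with test compound for 1 h, then co-treated with LPS. Extracellular NO in supernatant measured with a nitric oxide detection kit by absorbance at 550 nm.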

IL-1 receptor (IL-1R) = assay: IL-8 secretion, IL-1β-activated THP-1 cells; type: cell-based, human; conditions: THP-1 activated with IL-1β
TLR7/8 = assay: TNF-α secretion, R848; type: cell-based, murine; conditions: TIP3 at 50 μM
Outline: as §1

[12] = test system: lupus-prone mice (MRL/lpr); assay: SLE model, MRL/lpr mice; type: in vivo, mouse (MRL/lpr); conditions: 10 nmol/g i.p. daily, 20 days
[13] = PAP-TIP3 10 nmol/g, treatment started from day 35

## DYDVCVCH [TIP3]
TLR4 [1]
  IL-6 secretion: significant dose-dependent inhibitory effect
  TNF-α secretion: significant dose-dependent inhibitory effect
CIA mice [2]; [13]
  arthritis index, postarthritis phase treatment: significantly inhibited when compared with the CIA mice
  body weight, postarthritis phase treatment: did not observe any significant change in body weight
  paw volume, postarthritis phase treatment: significantly inhibited when compared with the CIA mice
CIA mice [2]; TIP3 10 nmol/g or MTX 2 mg/kg, i.p. daily from day 22
  loss of body weight: not observed
CIA mice [2]; TIP3 10 nmol/g or MTX 2 mg/kg, i.p. daily from day 22, maximal score 16
  arthritis index: significantly decreased
CIA mice [2]; TIP3 10 nmol/g or MTX 2 mg/kg, i.p. daily from day 22, plethysmometer
  relative paw volume (large paw volume): TIP3 (10 nmol/g)- and MTX-injected mice did not
CIA mice [2]; i.p. once a day from day 22, vs CIA mice
  induction of RA (arthritic symptoms): significantly attenuated
TLR4 [3]
  Cxcl-10 mRNA expression: significantly inhibited the mRNA expression
  Ifn-β mRNA expression: significantly inhibited the mRNA expression
  Il-1β mRNA expression: significantly inhibited the mRNA expression
  Il-6 mRNA expression: significantly inhibited the mRNA expression
  Tnf-α mRNA expression: significantly inhibited the mRNA expression
TLR3 [4]
  poly(I:C)-induced IFN-α secretion: also inhibited
  poly(I:C)-induced IFN-β secretion: also inhibited
  poly(I:C)-induced IL-6 secretion: also inhibited
TLR3 [4]; poly(I:C)
  TLR3-mediated TNF-α secretion: significantly diminished the TLR3-mediated TNF-α secretion in a dose-dependent manner
TLR3 [5]
  TLR3-mediated TNF-α secretion: significantly inhibited
[6]; TIP3 10 nmol/g vs MTX 10 μg/g
  effect relative to MTX: relatively weaker effect than did the MTX-treated group
[6]; TIP3 50 nmol/g i.p.
  spleen weight: significantly decreasing the spleen weight (almost to the weight of normal murine spleen)
[6]; TIP3 50 nmol/g i.p., vs MTX and TIP3 10 nmol/g
  body weight: underwent a weight loss as compared to the MTX- and TIP3 (10 nmol/g)-treated groups
[6]; TIP3 10 or 50 nmol/g daily
  inflammation severity of back skin: reversal of inflammation severity
[6]; TIP3 10 or 50 nmol/g i.p.
  PASI score: did not significantly reduce the PASI score starting from day 2
  splenomegaly: remarkably prevented splenomegaly in a dose-dependent manner
CIA mice [7]; TIP3 10 nmol/g, micro-CT
  bone destruction recovery (knee joint): remarkable recovery from the bone destruction
CIA mice [7]; TIP3-treated CIA mice, Fig. 4j synovial hyperplasia score
  inflammation score: significantly lower inflammation score
CIA mice [7]; prolonged TIP3 treatment
  synovial hyperplasia score: substantially reduces inflammation
TLR4 [8]
  LPS-induced p65 phosphorylation (confocal): decreased the LPS-induced p65 phosphorylation
TLR4 [9]
  TLR4-mediated IL-6 secretion: significantly inhibited
  TLR4-mediated TNF-α secretion: significantly inhibited
TLR4 [10]
  IL-1β mRNA expression: inhibited LPS-induced mRNA expression
  IL-6 mRNA expression: inhibited LPS-induced mRNA expression
  IL-8 mRNA expression: inhibited LPS-induced mRNA expression of these cytokines and of IL-8
  TNF-α mRNA expression: inhibited LPS-induced mRNA expression
TLR4 [11]
  LPS-induced extracellular NO: significant reduction
IL-1 receptor (IL-1R)
  IL-8 secretion: did not hinder the secretion of IL-8
TLR7/8
  TNF-α secretion mediated by TLR7, TLR8: somewhat weak inhibition
[12]
  complement C4: the levels of complement components C4 and C3 were recovered
[12]; ELISA
  dsDNA autoantibodies: remained low
  serum C3 complement: found to recover
  urine albumin: reduced by TIP3 treatment
[12]; vs vehicle
  lymphoid expansion and spleen volume: reducing the lymphoid expansion and the spleen volume
